The assay deals with Eimeria tenella. Kind of assay: Minimum effective concentration for anti-coccidial activity against […] coccidian parasite Eimeria tenella in chicks expressed as mmol/kg of feed. The assay is classed as functional. The procedure, abridged:
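Chicks kept on feed containing test drug, then challenged with *Eimeria tenella* oocysts. Activity is scored as the degree of lesion control in the ceca of treated, challenged birds. The lowest feed concentration that controls lesions is taken as the MEC. Values are usually reproducible within one 2-fold dilution (±0.3 in log(1/MEC)).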
For `O=c1cnn(-c2ccc(S(=O)(=O)N3CCOCC3)c(Cl)c2)c(=O)[nH]1`, the “Log 1/MEC” value was 1.09.

On to `O=c1cnn(-c2ccc(S(=O)(=O)c3ccc(Br)cc3)cc2)c(=O)[nH]1`, for which the “Log 1/MEC” value amounted to 1.71.

Regarding `O=c1cnn(-c2ccc(S(=O)(=O)c3ccc(Cl)cc3)c(Cl)c2)c(=O)[nH]1`, the “Log 1/MEC” value was determined as 2.3.

Consider `O=C1c2ccccc2CSc2cc(-n3ncc(=O)[nH]c3=O)ccc21`, for which the “Log 1/MEC” value came out at 1.04.

Take `O=c1cnn(-c2cc(I)cc(I)c2)c(=O)[nH]1`: the “Log 1/MEC” value amounted to 1.17.

For `CSc1ccc(Oc2c(C)cc(-n3ncc(=O)[nH]c3=O)cc2C)cc1`, the “Log 1/MEC” value is listed as 2.25.

For `Cc1cc(C)cc(-n2ncc(=O)[nH]c2=O)c1`, the “Log 1/MEC” value came out at 0.86.

Regarding `N#Cc1cccc(-n2ncc(=O)[nH]c2=O)c1`, the “Log 1/MEC” value is reported as 0.85.

As for `O=c1cnn(-c2ccc(S(=O)(=O)c3ccccc3)cc2)c(=O)[nH]1`, the “Log 1/MEC” value is 1.04.

Regarding `COc1c(Cl)cc(-n2ncc(=O)[nH]c2=O)cc1Cl`, the “Log 1/MEC” value came out at 0.06.

`O=C(c1ccc(Cl)cc1)c1c(Cl)cc(-n2ncc(=O)[nH]c2=O)cc1Cl`: the “Log 1/MEC” value was 2.9.

Regarding `O=c1cnn(-c2ccc(Cc3ccc(Cl)cc3)c(Cl)c2)c(=O)[nH]1`, the “Log 1/MEC” value turned out to be 1.64.

Consider `O=c1cnn(-c2ccc(Oc3ccc(I)cc3)c(Cl)c2)c(=O)[nH]1`, for which the “Log 1/MEC” value is on record as 1.77.

With `CC(C)(C)c1ccc(Sc2ccc(-n3ncc(=O)[nH]c3=O)cc2Cl)cc1`, the “Log 1/MEC” value came out at 0.51.

Turning to `Cc1cc(-n2ncc(=O)[nH]c2=O)cc(Cl)c1S(=O)(=O)N1CCSCC1`, the “Log 1/MEC” value is listed as 0.53.

For the compound `O=c1cnn(-c2ccc(F)c(C(F)(F)F)c2)c(=O)[nH]1`, the “Log 1/MEC” value is 1.26.

Regarding `COc1cc(-n2ncc(=O)[nH]c2=O)cc(OC)c1OC`, the “Log 1/MEC” value is reported as -0.55.

Take `O=c1cnn(-c2ccc(S(=O)(=O)N3CCC(O)CC3)c(Cl)c2)c(=O)[nH]1`: the “Log 1/MEC” value is -0.11.

Turning to `N#C[C@H](c1ccc(Cl)cc1)c1c(Cl)cc(-n2ncc(=O)[nH]c2=O)cc1Cl`, the “Log 1/MEC” value was 3.61.

Regarding `O=c1cnn(-c2ccccc2)c(=O)[nH]1`, the “Log 1/MEC” value was -0.42.

In turn, `CS(=O)(=O)c1ccc(-n2ncc(=O)[nH]c2=O)cc1` came in with a Log 1/MEC of -0.27.

Consider `O=c1cnn(-c2ccc(C(O)c3ccc(Cl)cc3)c(Cl)c2)c(=O)[nH]1` (stereo not drawn), for which the “Log 1/MEC” value came out at 2.26.

Consider `Cc1cc(-n2ncc(=O)[nH]c2=O)cc(C)c1S(=O)(=O)N1CCOCC1`, for which the “Log 1/MEC” value is on record as 1.39.

In turn, `O=c1cnn(-c2ccc(Oc3ccccc3)cc2)c(=O)[nH]1` had a Log 1/MEC of -0.25.

As to `Cc1cc(-n2ncc(=O)[nH]c2=O)ccc1Oc1ccc(S(C)(=O)=O)cc1`, the “Log 1/MEC” value worked out at 1.97.

Take `CCN(C)S(=O)(=O)c1ccc(Oc2c(C)cc(-n3ncc(=O)[nH]c3=O)cc2Cl)c(Cl)c1`: the “Log 1/MEC” value is 2.11.

For the compound `Cc1cc(-n2ncc(=O)[nH]c2=O)cc(Cl)c1Oc1ccc(C(C)O)cc1` (stereo not drawn), the “Log 1/MEC” value stood at 2.27.

With `O=c1cnn(-c2cc(Cl)c(Sc3ccc(Cl)cc3)c(Cl)c2)c(=O)[nH]1`, the “Log 1/MEC” value is on record as 3.3.

Turning to `O=c1cnn(-c2cc(Cl)c(Cc3ccc(Cl)cc3)c(Cl)c2)c(=O)[nH]1`, the “Log 1/MEC” value came out at 3.18.

Turning to `CCc1cc(-n2ncc(=O)[nH]c2=O)cc(C)c1Sc1ccc(Cl)cc1`, the “Log 1/MEC” value was 0.79.

As to `Cc1cc(-n2ncc(=O)[nH]c2=O)cc(Cl)c1S(=O)(=O)c1ccc(Cl)cc1`, the “Log 1/MEC” value stood at 1.71.

Turning to `O=c1cnn(-c2ccc(Oc3ccc(Cl)cc3Cl)c(Cl)c2)c(=O)[nH]1`, the “Log 1/MEC” value stood at 1.71.

On to `O=c1cnn(-c2ccc(Cl)c(C(F)(F)F)c2)c(=O)[nH]1`, for which the “Log 1/MEC” value is 1.56.

Turning to `O=c1cnn(-c2cccc(C(F)(F)F)c2)c(=O)[nH]1`, the “Log 1/MEC” value is listed as 0.93.

Take `O=c1cnn(-c2ccc([N+](=O)[O-])cc2)c(=O)[nH]1`: the “Log 1/MEC” value is on record as -0.03.

As for `Cc1cc(-n2ncc(=O)[nH]c2=O)cc(C)c1[S+]([O-])c1ccc(Cl)cc1` (stereo not drawn), the “Log 1/MEC” value was 2.58.

With `N#CC(c1ccc(Cl)cc1)c1c(Cl)cc(-n2ncc(=O)[nH]c2=O)cc1Cl` (stereo not drawn) [DICLAZURIL], the “Log 1/MEC” value is listed as 3.61.

In the case of `Cc1cc(-n2ncc(=O)[nH]c2=O)cc(Cl)c1Oc1ccc(S(=O)(=O)NC2CC2)cc1Cl`, the “Log 1/MEC” value was found to be 1.51.

For `Cc1cc(-n2ncc(=O)[nH]c2=O)ccc1Oc1ccc(Cl)cc1`, the “Log 1/MEC” value was 0.74.

For `Cc1cc(-n2ncc(=O)[nH]c2=O)cc(C)c1C(=O)c1ccc(Cl)cc1`, the “Log 1/MEC” value is listed as 1.38.

As to `O=c1cnn(-c2ccc(S(=O)(=O)c3ccc(Cl)cc3)cc2)c(=O)[nH]1`, the “Log 1/MEC” value is 1.96.

`O=c1cnn(-c2cc(Cl)c(S(=O)(=O)c3ccc(Cl)cc3)c(Cl)c2)c(=O)[nH]1`: the “Log 1/MEC” value turned out to be 2.94.

Regarding `Cc1cc(-n2ncc(=O)[nH]c2=O)cc(C)c1Sc1ccc(Cl)cc1` [TIAZURIL], the “Log 1/MEC” value stood at 2.86.

Turning to `O=c1cnn(-c2ccc(Sc3ccc(Cl)cc3)c(Cl)c2)c(=O)[nH]1`, the “Log 1/MEC” value came out at 2.26.

As to `O=c1cnn(-c2ccc(Sc3ccc4ccccc4c3)c(Cl)c2)c(=O)[nH]1`, the “Log 1/MEC” value was determined as 0.48.

Consider `Cc1cc(Cl)cc(-n2ncc(=O)[nH]c2=O)c1`, for which the “Log 1/MEC” value is 1.2.

`CS(=O)(=O)c1c(Cl)cc(-n2ncc(=O)[nH]c2=O)cc1Cl`: the “Log 1/MEC” value came out at 0.13.

As to `Cc1cc(-n2ncc(=O)[nH]c2=O)cc(Cl)c1Oc1ccc(Cl)cc1`, the “Log 1/MEC” value is listed as 1.98.

Regarding `O=c1cnn(-c2ccc(Cl)c(Cl)c2)c(=O)[nH]1`, the “Log 1/MEC” value is 0.63.

Regarding `CC(=O)c1ccc(Oc2c(C)cc(-n3ncc(=O)[nH]c3=O)cc2Cl)cc1`, the “Log 1/MEC” value was 2.27.

Turning to `Cc1cc(-n2ncc(=O)[nH]c2=O)cc(C)c1S(=O)(=O)c1ccc(Cl)cc1`, the “Log 1/MEC” value is 2.59.

With `CSc1ccc(Oc2ccc(-n3ncc(=O)[nH]c3=O)cc2C)cc1`, the “Log 1/MEC” value worked out at 2.23.

On to `O=c1cnn(-c2ccc(S(=O)(=O)N3CCCCC3)c(Cl)c2)c(=O)[nH]1`, for which the “Log 1/MEC” value was 0.17.

As to `O=c1cnn(-c2cc(Cl)c(S(=O)(=O)N3CCOCC3)c(Cl)c2)c(=O)[nH]1`, the “Log 1/MEC” value is 1.13.

Take `Cc1cc(-n2ncc(=O)[nH]c2=O)ccc1Oc1ccc(Br)cc1`: the “Log 1/MEC” value was found to be 1.7.

For `Cc1cc(-n2ncc(=O)[nH]c2=O)ccc1Oc1ccc(Cl)cc1Cl`, the “Log 1/MEC” value is 1.69.

Consider `C[C@@](C#N)(c1ccc(Cl)cc1)c1c(Cl)cc(-n2ncc(=O)[nH]c2=O)cc1Cl`, for which the “Log 1/MEC” value came to 2.62.

`Cc1cc(-n2ncc(=O)[nH]c2=O)cc(Cl)c1Sc1ccc(Cl)cc1`: the “Log 1/MEC” value was determined as 3.28.

Turning to `O=c1cnn(-c2ccc(Oc3ccc4cc(Br)ccc4c3)c(Cl)c2)c(=O)[nH]1`, the “Log 1/MEC” value came out at 1.77.

As to `COc1cc(OC)cc(-n2ncc(=O)[nH]c2=O)c1`, the “Log 1/MEC” value is listed as -0.3.

With `O=c1cnn(-c2cc(Cl)cc(Cl)c2)c(=O)[nH]1`, the “Log 1/MEC” value is 1.81.

As to `CC(=O)c1ccc(Sc2c(C)cc(-n3ncc(=O)[nH]c3=O)cc2Cl)cc1`, the “Log 1/MEC” value is 3.19.

In the case of `O=c1cnn(-c2ccc(Br)c(C(F)(F)F)c2)c(=O)[nH]1`, the “Log 1/MEC” value stood at 1.35.

As for `O=c1cnn(-c2cccc(Cl)c2)c(=O)[nH]1`, the “Log 1/MEC” value is given as 0.25.

Take `Cc1cc(-n2ncc(=O)[nH]c2=O)cc(Cl)c1S(=O)(=O)N(C)C`: the “Log 1/MEC” value is on record as 0.76.

Turning to `Cc1cc(-n2ncc(=O)[nH]c2=O)ccc1C(O)c1ccccc1` (stereo not drawn), the “Log 1/MEC” value is 1.01.

Consider `CSc1ccc(Oc2c(C)cc(-n3ncc(=O)[nH]c3=O)cc2C)cc1C`, for which the “Log 1/MEC” value amounted to 2.27.

In the case of `CSc1ccc(Oc2ccc(-n3ncc(=O)[nH]c3=O)cc2Cl)cc1`, the “Log 1/MEC” value was found to be 1.98.

These data come from ChEMBL document CHEMBL1125474, “Comparative molecular field analysis of anticoccidial triazines” (J Med Chem, 1992).
